Results from ChEMBL document CHEMBL2034936, “Discovery and extensive in vitro evaluations of NK-HDAC-1: a chiral histone deacetylase inhibitor as a promising lead” (J Med Chem, 2012).
In brackets after ≈: the same amount, converted by molar mass. Activity calls are given as the source filed them. The rule behind the calls is not given here.

Tests used:
SF-295 = assay: cells; type: functional; conditions: Homo sapiens, SF-295, 72 h
SN12C = assay: cells; type: functional; conditions: Homo sapiens, 72 h
[1] = target: T1, Histone deacetylase (Homo sapiens) (UniProt Q13547+O15379+Q9UBN7+Q92769+Q9UQL6+Q8WUI4+Q9BY41+Q96DB2+P56524+Q9UKV0+Q969S8); assay: Inhibition of HDAC in human MDA-MB-231 cells assessed as stimulation of histone H3 acetylation at 0.5 uM by Western blot; type: cell-based; conditions: TDE = time-dependent effect
Procedure, shortened: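 Time course in MDA-MB-231 cells at 0.5 μM, sampled from 3 h up to 24 h. Lysed in RIPA (pH 7.5, protease and phosphatase inhibitors) at 4 °C, then 60 μg protein run on SDS-PAGE. Western blot with anti-acetyl-histone H3 and ECL detection.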

SK-MEL-28 = assay: cells; type: functional; conditions: Homo sapiens, SK-MEL-28, 72 h
OVCAR-3 = assay: cells; type: functional; conditions: Homo sapiens, OVCAR-3, 72 h
SNB-19 = assay: cells; type: functional; conditions: Homo sapiens, SNB-19, 72 h
[2] = Apparent permeability from apical to basolateral side in human Caco2 cells at 10 uM; type: ADME, cell-based; conditions: Caco-2
Procedure, shortened: (§1)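 Caco-2 monolayers, test compound at 10 μM. Apparent permeability measured in both directions, apical to basolateral and basolateral to apical. Efflux ratio = P_app B to A / P_app A to B. Run by a contract lab following published methods. Mean of three independent triplicate experiments.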

Malme-3M = assay: cells; type: functional; conditions: Homo sapiens, 72 h
[3] = target: T1, Histone deacetylase (Homo sapiens); assay: Inhibition of HDAC in human MDA-MB-231 cells assessed as stimulation of histone H3 acetylation at 5 uM incubated for 24 hrs by Western blot; type: cell-based
Procedure, shortened: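 MDA-MB-231 cells in 35-mm dishes, dosed 24 h at graded concentrations, then trypsinized and PBS-washed. Lysed in RIPA (50 mM Tris-HCl pH 7.5, protease and phosphatase inhibitors) for 30 min at 4 °C, then cleared at 12,000g. Lysate, 60 μg protein by BCA, run on SDS-PAGE and PVDF. Blotted with anti-acetyl-histone H3 and HRP anti-rabbit, read by ECL.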

HOP-92 = assay: cells; type: functional; conditions: Homo sapiens, HOP-92, 72 h
TK-10 = assay: cells; type: functional; conditions: Homo sapiens, TK-10, 72 h
K562 = assay: cells; type: functional; conditions: Homo sapiens, K562, 72 h
CCRF-CEM = assay: Growth inhibition of human CCRF-CEM cells after 72 hrs by MTS assay; type: functional
MOLT-4 = assay: Growth inhibition of human MOLT4 cells after 72 hrs by MTS assay; type: functional; conditions: MOLT-4, 72 h
SK-MEL-2 = assay: cells; type: functional; conditions: Homo sapiens, SK-MEL-2, 72 h
[4] = Apparent permeability from basolateral to apical side in human Caco2 cells at 10 uM; type: ADME, cell-based; conditions: Caco-2
Procedure, shortened: as §1

OVCAR-4 = assay: cells; type: functional; conditions: Homo sapiens, OVCAR-4, 72 h
UO-31 = assay: cells; type: functional; conditions: Homo sapiens, UO-31, 72 h
HCT-15 = assay: cells; type: functional; conditions: Homo sapiens, HCT-15, 72 h
HCT-116 = assay: Growth inhibition of human HCT116 cells after 72 hrs by MTS assay; type: functional; conditions: HCT-116, 72 h
HT-29 = assay: Growth inhibition of human HT-29 cells after 72 hrs by MTS assay; type: functional; conditions: HT-29, 72 h
A549 = assay: cells; type: functional; conditions: Homo sapiens, A549, 72 h
OVCAR-5 = assay: Growth inhibition of human OVCAR5 cells after 72 hrs by MTS assay; type: functional; conditions: OVCAR-5, 72 h
SK-MEL-5 = assay: cells; type: functional; conditions: Homo sapiens, SK-MEL-5, 72 h
NCI-H226 = assay: cells; type: functional; conditions: Homo sapiens, NCI-H226, 72 h
EKVX = assay: cells; type: functional; conditions: Homo sapiens, 72 h
[5] = Half life in mouse liver microsomes; type: ADME, Microsome
UACC-257 = assay: cells; type: functional; conditions: Homo sapiens, UACC-257, 72 h
RXF 393 = assay: cells; type: functional; conditions: Homo sapiens, RXF 393, 72 h
UACC-62 = assay: Growth inhibition of human UACC62 cells after 72 hrs by MTS assay; type: functional; conditions: UACC-62, 72 h
SF-539 = assay: cells; type: functional; conditions: Homo sapiens, SF-539, 72 h
KM12 = assay: cells; type: functional; conditions: Homo sapiens, KM12, 72 h
LOX IMVI = assay: cells; type: functional; conditions: Homo sapiens, 72 h
M14 = assay: cells; type: functional; conditions: Homo sapiens, M14, 72 h
SF-268 = assay: cells; type: functional; conditions: Homo sapiens, SF-268, 72 h
[6] = Solubility in pH 7.4 PBS buffer; type: physicochemical
OVCAR-8 = assay: cells; type: functional; conditions: Homo sapiens, OVCAR-8, 72 h
cells = type: functional; conditions: Homo sapiens, NCI/ADR-RES, 72 h
[7] = Half life in artificial intestinal fluid; type: physicochemical
COLO 205 = assay: Growth inhibition of human COLO205 cells after 72 hrs by MTS assay; type: functional; conditions: COLO 205, 72 h
[8] = Half life in mouse plasma; type: ADME, cell-free
in vitro = conditions: human, MCF10A cells
A498 = assay: cells; type: functional; conditions: Homo sapiens, A498, 72 h
T47D = assay: cells; type: functional; conditions: Homo sapiens, 72 h
U-251 = assay: cells; type: functional; conditions: Homo sapiens, U-251, 72 h
MDA-MB-435 = assay: cells; type: functional; conditions: Homo sapiens, MDA-MB-435, 72 h
IGROV-1 = assay: cells; type: functional; conditions: Homo sapiens, IGROV-1, 72 h

CC(C)[C@@H](c1nc2ccccc2o1)n1cc(/C=C/C(=O)NO)nn1
GI50 (SF-295): 120 nM | GI50 (SN12C): 360 nM | inhibition [1]: tde | GI50 (SK-MEL-28): 220 nM | GI50 (OVCAR-3): 220 nM | GI50 (SNB-19): 430 nM | Papp A→B at 10 µM [2]: 6.61 ×10⁻⁶ cm/s | GI50 (Malme-3M): 16 nM | histone H3 acetylation activity (active/not active) [3]: Active | GI50 (HOP-92): 10 nM | GI50 (TK-10): 44 nM | GI50 (K562): 88 nM | GI50 (CCRF-CEM): 110 nM | GI50 (MOLT-4): 72 nM | GI50 (SK-MEL-2): 87 nM | Papp B→A at 10 µM [4]: 7.61 ×10⁻⁶ cm/s | GI50 (OVCAR-4): 700 nM | GI50 (UO-31): 60 nM | GI50 (HCT-15): 470 nM | GI50 (HCT-116): 38 nM | GI50 (HT-29): 79 nM | GI50 (A549): 160 nM | GI50 (OVCAR-5): 140 nM | GI50 (SK-MEL-5): 100 nM | GI50 (NCI-H226): 540 nM | GI50 (EKVX): 240 nM | half-life [5]: 3.25 h | GI50 (UACC-257): 88 nM | GI50 (RXF 393): 180 nM | GI50 (UACC-62): 140 nM | GI50 (SF-539): 240 nM | GI50 (KM12): 230 nM | GI50 (LOX IMVI): 44 nM | GI50 (M14): 180 nM | GI50 (SF-268): 330 nM | solubility [6]: 20 µg/mL (≈ 61.1 µM) | GI50 (OVCAR-8): 84 nM | GI50 (cells): 27 nM | half-life [7]: > 24 h | GI50 (COLO 205): 140 nM | half-life [8]: 32 h | GI50 at 48 h (in vitro): 1600 nM | GI50 (A498): 180 nM | GI50 (T47D): 51 nM | GI50 (U-251): 180 nM | GI50 (MDA-MB-435): 91 nM | GI50 (IGROV-1): 56 nM
